We go through four compounds from ChEMBL document CHEMBL1123247, “Nucleoside conjugates. 7. Synthesis and antitumor activity of 1-beta-D-arabinofuranosylcytosine conjugates of ether lipids” (J Med Chem, 1986).

The subject of test [1] is P388. As to the kind of experiment: Antitumor activity was determined against the ip implanted P388 leukemia in mice by percent increase in life span at 67 mg/kg (treatment of 1,5,9qd schedule) dosage. The conditions noted are these: route intraperitoneal. The test is classed as functional, Mus musculus.
Test [2] relates to L1210. As to the kind of experiment: Antitumor activity was determined against the ip implanted L1210 leukemia in mice by 45-day survivors in mice at 100 mg/kg (treatment of 1-5qd schedule) dosage. The test is classed as functional, Mus musculus. Particulars: route intraperitoneal. In a few lines:
(§1)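 DBA/2J mice in groups of 6 (wt 23-28 g) were inoculated ip with 1×10^6 L1210 cells on day 0. Dosing was ip from 24 h, in 0.9% NaCl with 0.5% Tween-80 (conjugates sonicated), across a range of doses. Mice were observed daily until death or 45 days. Median T/C was computed from survivors per NCI protocols, and ILS = (T/C − 1)×100.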

Test [3] has as its system L1210. The experiment in a line: Antitumor activity against ip implanted L1210 leukemia in mice expressed as active dose range (1-5qd treatment schedule) required to produce increase in life span by >25% was determined; Range is 10-80. Format: functional, Mus musculus. The method in brief: (§2)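 DBA/2J mice, groups of 6 (23-28 g), were inoculated ip with 1 × 10^6 L1210 cells on day 0. Dosing was ip from 24 h, in 0.9% NaCl with 0.5% Tween-80 (sonicated solution or suspension). Mice were observed daily until death or day 45. Median survival T/C followed NCI protocols, and ILS = (T/C − 1) × 100. Active range means doses giving ILS ≥25%; optimal dose means greatest ILS.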

Test [4] has as its system L1210. As to the kind of experiment: Antitumor activity was determined against the ic implanted L1210 lymphoid leukemia in mice by percent median survival rate (treated/control) at 80 mg/kg (1-5qd treatment schedule) dosage; 22.0/8.0. The test is classed as functional, Mus musculus.
Test [5] has as its system L1210. The experiment in a line: Antitumor activity against the ic implanted L1210 lymphoid leukemia in mice (1,5,9qd treatment schedule) required to produce greatest increase in life span was determined. Format: functional, Mus musculus. The method in brief: (§3)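 DBA/2J mice, groups of 6 (26-32 g), got 1 × 10^5 L1210 cells ic on day 0. Dosing was ip starting 24 h later, as a sonicated solution or suspension in 0.9% NaCl with 0.5% Tween-80, over a wide dose range. Mice were followed daily until death. Median survival T/C was taken from survivors per NCI protocols, and ILS = (T/C − 1) × 100. Active range means doses giving ILS ≥25%; optimal dose means greatest ILS.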

Test [6] has as its system L1210. As to the kind of experiment: Antitumor activity was determined against the ip implanted L1210 leukemia in mice by change in […] at 40 mg/kg (treatment of 1-5qd schedule) dosage. Particulars: route intraperitoneal. Format: functional, Mus musculus. The method in brief:
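DBA/2J mice, 6 per group (wt 23-28 g), inoculated ip with 1×10^6 L1210 cells on day 0. Treatment was given ip in 0.9% NaCl with 0.5% Tween-80, starting 24 h later. Weight change was taken on day 8. Mice were observed daily until death or 45 days. Median survival T/C and %ILS = (T/C − 1) × 100 came from survivors per NCI protocols, and 45-day survivors were counted.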

The test system of test [7] is L1210. The experiment in a line: Antitumor activity was determined against the ip implanted L1210 leukemia in mice by percent median survival rate (treated/control) at 300 mg/kg (treatment of 1qd schedule) dosage; 20.5/6.5. The test is classed as functional, Mus musculus. The conditions noted are these: route intraperitoneal. In a few lines:
(§4)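 DBA/2J mice, 23-28 g, in groups of 6, were inoculated ip with 1×10^6 L1210 cells on day 0. Dosing was ip starting 24 h later on the stated daily schedules. Conjugates were given as sonicated solutions and reference prodrugs as suspensions in 0.9% NaCl with 0.5% Tween-80. Mice were observed daily until death or 45 days. Median survival T/C was calculated from survivors per NCI protocols.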

The subject of test [8] is P388. The experiment in a line: Antitumor activity was determined against the ip implanted P388 leukemia in mice by percent median survival rate (treated/control) at 500 mg/kg (1 qd treatment schedule) dosage; >45.0/11.0. Format: functional, Mus musculus. The conditions noted are these: route intraperitoneal.
Test [9] has as its system P388. As to the kind of experiment: Antitumor activity was determined against the ip implanted P388 leukemia in mice by 45-day survivors in mice at 500 mg/kg (1 qd treatment schedule) dosage. The test is classed as functional, Mus musculus. Particulars: route intraperitoneal. In a few lines:
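DBA/2J mice, 23-33 g, in groups of 6, were inoculated ip with 1×10^6 P388 cells on day 0. Dosing was ip from 24 h on the stated schedules, in 0.9% NaCl with 0.5% Tween-80 (sonicated solution or suspension). Survival was followed daily until death or 45 days. Median T/C was calculated from survivors per NCI protocols, with ILS = (T/C − 1) × 100.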

Test [10] has as its system P388. The experiment in a line: Antitumor activity was determined against the ip implanted P388 leukemia in mice by percent increase in life span at 300 mg/kg (treatment of 1qd schedule) dosage. Particulars: route intraperitoneal.
In test [11] the test system is P388. As to the kind of experiment: Antitumor activity was determined against the ip implanted P388 leukemia in mice by percent median survival rate (treated/control) at 133 mg/kg (treatment of 1,5,9qd schedule) dosage; Range is >45.0/11.0. The conditions noted are these: route intraperitoneal.
The subject of test [12] is P388. The experiment in a line: Antitumor activity was determined against the ip implanted P388 leukemia in mice by change in […] at 60 mg/kg (treatment of 1-5qd schedule) dosage. Format: functional, Mus musculus. Particulars: route intraperitoneal. In a few lines:
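P388 leukemia, 1×10^6 cells implanted ip on day 0 into DBA/2J mice, groups of 6 (wt 23-33 g). Dosing ip started 24 h post-inoculation, vehicle 0.9% NaCl containing 0.5% Tween-80. Animals were observed daily until death or 45 days. Outputs were weight change, median survival T/C from survivors per NCI protocols, and %ILS = (T/C − 1) × 100.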

Test [13] relates to L1210. As to the kind of experiment: Antitumor activity was determined against the ic implanted L1210 lymphoid leukemia in mice by median survival time at 167 mg/kg (treatment of 1, 5, 9qd schedule) dosage; 21.0/7.0.
Test [14] relates to L1210. The experiment in a line: Antitumor activity was determined against the ip implanted L1210 leukemia in mice by percent increase in life span at 80 mg/kg (treatment of 1-5qd schedule) dosage. Format: functional, Mus musculus. The conditions noted are these: route intraperitoneal. The method in brief: as §1
Test [15] relates to L1210. The experiment in a line: Antitumor activity was determined against the ip implanted L1210 leukemia in mice by percent median survival rate (treated/control) at 400 mg/kg (treatment of 1qd schedule) dosage; 9.5/8.0. Format: functional, Mus musculus. The conditions noted are these: route intraperitoneal. In a few lines: as §4
Test [16] concerns L1210. The experiment in a line: Antitumor activity was determined against the ip implanted L1210 leukemia in mice by 45-day survivors in mice at 200 mg/kg (treatment of 1-5qd schedule) dosage. The test is classed as functional, Mus musculus. Particulars: route intraperitoneal. In a few lines:
as §1

Test [17] relates to L1210. The experiment in a line: Antitumor activity against ip implanted L1210 leukemia in mice expressed as active dose range (1-5qd treatment schedule) required to produce increase in life span by >25% was determined; Range is 5-350. The test is classed as functional, Mus musculus. In a few lines:
as §2

The subject of test [18] is L1210. As to the kind of experiment: Antitumor activity was determined against the ic implanted L1210 lymphoid leukemia in mice by median survival time at 300 mg/kg (treatment of 1-5qd schedule) dosage; 16.0/7.0.
The test system of test [19] is L1210. The experiment in a line: Antitumor activity against the ic implanted L1210 lymphoid leukemia in mice expressed as optimal dose (1-9qd treatment schedule) required to produce greatest increase in life span was determined. Format: functional, Mus musculus. The method in brief:
as §3

Test [20] deals with L1210. As to the kind of experiment: Antitumor activity was determined against the ip implanted L1210 leukemia in mice by percent increase in life span at 200 mg/kg (treatment of 1-5qd schedule) dosage. Format: functional, Mus musculus. The conditions noted are these: route intraperitoneal. The method in brief: as §1

Turning to `CCCCCCCCCCCCCCCCCCOCC(COP(=O)(O)OP(=O)(O)OC[C@H]1O[C@@H](n2ccc(N)nc2=O)[C@@H](O)[C@@H]1O)OC(=O)CCCCCCCCCCCCCCC` (mixture of isomers), the ILS in the test with P388 [1] is on record as 132. Further, the Survivors in the test with L1210 [2] is recorded as 0.
In the test on L1210 [3], `CCCCCCCCCCCCCCCC(=O)OC[C@H](COP(=O)(O)OP(=O)(O)OC[C@H]1O[C@@H](n2ccc(N)nc2=O)[C@@H](O)[C@@H]1O)OC(=O)CCCCCCCCCCCCCCC` had an Active dose range of 10 mg/kg/day. Further, the figures for the median survival time in the test with L1210 [4] and in the test on L1210 [7] were 22 days and 20.5 days, respectively. Moreover, the Optimal dose with L1210 [5] came to 133 mg. In addition, the Weight change with L1210 [6] is recorded as -1.9 g mouse-1. Also, in the test on P388 [8], the T/C is above 45%. The compound also showed a Survivors in the test on P388 [9] of 4.
`CCCCCCCCCCCCCCCCOCC(COP(=O)(O)OP(=O)(O)OC[C@H]1O[C@@H](n2ccc(N)nc2=O)[C@@H](O)[C@@H]1O)OC(=O)CCCCCCCCCCCCCCC` (mixture of isomers): the results for the ILS in the test with P388 [10] and with L1210 [14] were above 309 and 264, respectively. This compound came in with a T/C in the test with P388 [11] above 45%. Moreover, the Weight change in the test with P388 [12] was -3.3 g mouse-1. For the same compound, the median survival time in the test on L1210 [13] was determined as 21 days.
As to `Nc1ccn([C@@H]2O[C@H](CO)[C@@H](O)[C@@H]2O)c(=O)n1` [CYTARABINE], in the test with L1210 [15], the T/C amounted to 9.5%. Also, the Survivors in the test with L1210 [16] stood at 0. The compound also yielded an Active dose range with L1210 [17] of 5 mg/kg/day. In the test on L1210 [18], the median survival time was determined as 16 days. Moreover, the Optimal dose in the test on L1210 [19] is given as 100 mg. This compound also had an ILS with L1210 [20] of 143.

A word on the T/C: it is the ratio of treated to control.
